Columns and labels:
Assay type in all cases: functional
A549 = experiment: Inhibitor activity against A549 (Human lung carcinoma)cell line with varying concentration of the drug for 72 hrs; conditions: A549, 72 h
Outline: (§1)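 Cells exposed 72 h to a range of drug concentrations; drug stocks prepared in ethanol. Growth read by in situ fixation and sulforhodamine B protein staining. GI50 is the concentration giving 50% growth inhibition. Each experiment's value comes from three wells on each of two separate plates (six wells); reported as mean ± SD over n experiments.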

HT-29 = experiment: Inhibitor activity against HT-29 (Human colon carcinoma)cell line with varying concentration of the drug for 72 hrs; conditions: HT-29, 72 h; outline: as §1
L1210 [1] = experiment: Inhibitor activity against L1210 (murine leukemia )cell line with varying concentration of the drug for 72 hrs; conditions: Mus musculus, L1210, 72 h
Outline: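 Murine L1210 leukemia cells grown in RPMI 1640 with 10% FBS. Exposed 72 h to a range of drug concentrations; drug stocks in ethanol. Growth read by in situ fixation and sulforhodamine B staining. GI50 is the concentration giving 50% growth inhibition. Each value comes from six wells over two plates; reported as mean ± SD.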

L1210 [2] = experiment: Inhibitor activity against L1210/vmdr (transfected with a plasmid containing mdr1) cell line with varying concentration of the drug for 72 hrs; conditions: Mus musculus, L1210, 72 h
Outline: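 L1210 leukemia transfected with human mdr1 (pHaMDR1/A), grown in RPMI 1640 with 10% FBS plus 0.06 µg/mL colchicine; colchicine removed one week before assay. Exposed 72 h to a range of drug concentrations (ethanol stocks). Sulforhodamine B staining after in situ fixation. GI50 is the concentration giving 50% growth inhibition, from six wells over two plates.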

MCF7 [3] = experiment: Inhibitor activity against MCF-7(Human breast carcinoma)cell line with varying concentration of the drug for 72 hrs; conditions: MCF7, 72 h; outline: as §1
MCF7 [4] = experiment: Inhibitor activity against MCF-7/Adr (Human colon carcinoma)cell line with varying concentration of the drug for 72 hrs; conditions: MCF7, 72 h, in the assay text read “Human breast carcinoma” for “Human colon carcinoma”; outline: as §1
[5] = system: Lewis lung carcinoma cell line; experiment: Inhibitor activity against Lewis lung (murine lung carcinoma)cell line with varying concentration of the drug for 72 hrs; conditions: Mus musculus; outline: as §1
P388 [6] = experiment: Inhibitor activity against P388 (murine leukemia )cell line with varying concentration of the drug for 72 hrs; conditions: Mus musculus, P388, 72 h; outline: as §1
P388 [7] = experiment: Inhibitor activity against P388/Adr (murine leukemia )cell line with varying concentration of the drug for 72 hrs; conditions: Mus musculus, P388, 72 h; outline: as §1

Compound	GI50 (A549) [µM]	GI50 (HT-29) [µM]	GI50 (L1210 [1]) [µM]	GI50 (L1210 [2]) [µM]	GI50 (MCF7 [3]) [µM]	GI50 (MCF7 [4]) [µM]	GI50 [5] [µM]	GI50 (P388 [6]) [µM]	GI50 (P388 [7]) [µM]
CCCCCCCCCCCCCCCCOC[C@H](CO[C@@H]1O[C@@H](CO)[C@@H](O)[C@H](O)[C@@H]1O)OC	18.1	23.2	16.2	18.9	21.7	23.3			
CCCCCCCCCCCCCCCCOC[C@H](CO[C@@H]1C[C@@H](O)[C@H](O)[C@H](CO)O1)OC	19.7	29.6	18.8	26.9	24.4	24.4			
CCCCCCCCCCCCCCCCOC[C@H](CO[C@H]1O[C@@H](CO)[C@@H](O)[C@H](O)[C@H]1OC)OC	15.6	20	15.5	16.5	18.2	18.6			
CCCCCCCCCCCCCCCCCCOC[C@H](COP(=O)([O-])OCC[N+](C)(C)C)OC [(R)-EDELFOSINE]	5.05	2.2	3.32	11	9.66	30.4	30.2	4.33	6.39
CCCCCCCCCCCCCCCCOC[C@H](CO[C@@H]1O[C@@H](CO)[C@@H](O)[C@H](O)[C@@H]1OC)OC	18.3				23.1	21.8	26	18.1	29.3
CCCCCCCCCCCCCCCCOC[C@H](CO[C@H]1C[C@@H](O)[C@H](O)[C@H](CO)O1)OC	9.9	7.59	7.02	7.09	6.93	12.8	11.1	12.7	10.2
